How the values were obtained:
[1] = Inhibition of Cryptosporidium parvum CDPK1 using PLARTLSVAGLPGKK peptide as substrate by NADH coupled LDH-PK ATPase assay
Procedure, shortened: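 NADH-coupled LDH-PK ATPase read-out with 1.2 nM recombinant CpCDPK1, 0.25 mM ATP, 0.1 mM Syntide 2.0 peptide and 2 mM CaCl2. Inhibitors were made as 10 mM DMSO stocks and tested in 2-fold serial dilutions. IC50 is the average of triplicate experiments.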

[2] = target: Serine/threonine-protein kinase MARK2 (Homo sapiens) (UniProt Q7KZI7); assay: Inhibition of human MARK2 (2 to 691 residues) assessed as residual activity at 500 nM in presence of 33P-ATP by filter binding assay relative to control
[3] = target: Mitogen-activated protein kinase kinase kinase kinase 2 (Homo sapiens) (UniProt Q12851); assay: Inhibition of human GCK (2 to 812 residues) assessed as residual activity at 500 nM in presence of 33P-ATP by filter binding assay relative to control
[4] = target: Calcium/calmodulin-dependent protein kinase kinase 2 (Homo sapiens) (UniProt Q96RR4); assay: Inhibition of human CAMKKbeta (1 to 541 residues) assessed as residual activity at 500 nM in presence of 33P-ATP by filter binding assay relative to control
[5] = target: Casein kinase II subunit alpha (Homo sapiens) (UniProt P68400); assay: Inhibition of human CK2alpha (2 to 391 residues) assessed as residual activity at 500 nM in presence of 33P-ATP by filter binding assay relative to control
[6] = target: Dual specificity protein kinase TTK (Homo sapiens) (UniProt P33981); assay: Inhibition of human TTK (1 to 857 residues) assessed as residual activity at 500 nM in presence of 33P-ATP by filter binding assay relative to control
[7] = target: Ribosomal protein S6 kinase alpha-5 (Homo sapiens) (UniProt O75582); assay: Inhibition of human MSK1 (2 to 802 residues) assessed as residual activity at 500 nM in presence of 33P-ATP by filter binding assay relative to control
[8] = target: Casein kinase I isoform gamma-2 (Homo sapiens) (UniProt P78368); assay: Inhibition of human CK1gamma2 (1 to 415 residues) assessed as residual activity at 500 nM in presence of 33P-ATP by filter binding assay relative to control
[9] = target: SRSF protein kinase 1 (Homo sapiens) (UniProt Q96SB4); assay: Inhibition of human SRPK1 (2 to 654 residues) assessed as residual activity at 500 nM in presence of 33P-ATP by filter binding assay relative to control
[10] = target: Dual specificity tyrosine-phosphorylation-regulated kinase 3 (Homo sapiens) (UniProt O43781); assay: Inhibition of human DYRK3 (1 to 588 residues) assessed as residual activity at 500 nM in presence of 33P-ATP by filter binding assay relative to control
[11] = target: Mitogen-activated protein kinase kinase kinase 9 (Homo sapiens) (UniProt P80192); assay: Inhibition of human MLK1 (132 to 413 residues) assessed as residual activity at 500 nM in presence of 33P-ATP by filter binding assay relative to control
[12] = target: Mitogen-activated protein kinase 3 (Homo sapiens) (UniProt P27361); assay: Inhibition of human ERK1 (2 to 379 residues) assessed as residual activity at 500 nM in presence of 33P-ATP by filter binding assay relative to control
[13] = target: Serine/threonine-protein kinase PAK 4 (Homo sapiens) (UniProt O96013); assay: Inhibition of human PAK4 (2 to 591 residues) assessed as residual activity at 500 nM in presence of 33P-ATP by filter binding assay relative to control
[14] = target: Serine/threonine-protein kinase ULK1 (Homo sapiens) (UniProt O75385); assay: Inhibition of human ULK1 (2 to 1050 residues) assessed as residual activity at 500 nM in presence of 33P-ATP by filter binding assay relative to control
[15] = target: Tyrosine-protein kinase BTK (Homo sapiens) (UniProt Q06187); assay: Inhibition of human BTK (2 to 659 residues) assessed as residual activity at 500 nM in presence of 33P-ATP by filter binding assay relative to control
[16] = target: Myosin light chain kinase, smooth muscle (Homo sapiens) (UniProt Q15746); assay: Inhibition of human smMLCK (475 to 838 residues) assessed as residual activity at 500 nM in presence of 33P-ATP by filter binding assay relative to control
[17] = target: Mitogen-activated protein kinase 7 (Homo sapiens) (UniProt Q13164); assay: Inhibition of human ERK5 (1 to 816 residues) assessed as residual activity at 500 nM in presence of 33P-ATP by filter binding assay relative to control
[18] = target: Tyrosine-protein kinase CSK (Homo sapiens) (UniProt P41240); assay: Inhibition of human CSK (1 to 450 residues) assessed as residual activity at 500 nM in presence of 33P-ATP by filter binding assay relative to control
[19] = target: Serine/threonine-protein kinase 16 (Homo sapiens) (UniProt O75716); assay: Inhibition of human MPSK1 (1 to 305 residues) assessed as residual activity at 500 nM in presence of 33P-ATP by filter binding assay relative to control
[20] = target: Serine/threonine-protein kinase TAO1 (Homo sapiens) (UniProt Q7L7X3); assay: Inhibition of human TAO1 (1 to 356 residues) assessed as residual activity at 500 nM in presence of 33P-ATP by filter binding assay relative to control
[21] = target: Tyrosine-protein kinase SYK (Homo sapiens) (UniProt P43405); assay: Inhibition of human SYK (1 to 635 residues) assessed as residual activity at 500 nM in presence of 33P-ATP by filter binding assay relative to control
[22] = target: Ephrin type-B receptor 3 (Homo sapiens) (UniProt P54753); assay: Inhibition of human EPHB3 (565 to 984 residues) assessed as residual activity at 500 nM in presence of 33P-ATP by filter binding assay relative to control
[23] = target: Fibroblast growth factor receptor 1 (Homo sapiens) (UniProt P11362); assay: Inhibition of human FGFR1 (400 to 820 residues) assessed as residual activity at 500 nM in presence of 33P-ATP by filter binding assay relative to control
[24] = target: Dual specificity protein kinase CLK2 (Homo sapiens) (UniProt P49760); assay: Inhibition of human CLK2 (138 to 499 residues) assessed as residual activity at 500 nM in presence of 33P-ATP by filter binding assay relative to control
[25] = target: Tyrosine-protein kinase Yes (Homo sapiens) (UniProt P07947); assay: Inhibition of human YES1 (1 to 543 residues) assessed as residual activity at 500 nM in presence of 33P-ATP by filter binding assay relative to control

Sequence of SRSF protein kinase 1 (Homo sapiens) (Q96SB4 whole entry, the tested form may be a part): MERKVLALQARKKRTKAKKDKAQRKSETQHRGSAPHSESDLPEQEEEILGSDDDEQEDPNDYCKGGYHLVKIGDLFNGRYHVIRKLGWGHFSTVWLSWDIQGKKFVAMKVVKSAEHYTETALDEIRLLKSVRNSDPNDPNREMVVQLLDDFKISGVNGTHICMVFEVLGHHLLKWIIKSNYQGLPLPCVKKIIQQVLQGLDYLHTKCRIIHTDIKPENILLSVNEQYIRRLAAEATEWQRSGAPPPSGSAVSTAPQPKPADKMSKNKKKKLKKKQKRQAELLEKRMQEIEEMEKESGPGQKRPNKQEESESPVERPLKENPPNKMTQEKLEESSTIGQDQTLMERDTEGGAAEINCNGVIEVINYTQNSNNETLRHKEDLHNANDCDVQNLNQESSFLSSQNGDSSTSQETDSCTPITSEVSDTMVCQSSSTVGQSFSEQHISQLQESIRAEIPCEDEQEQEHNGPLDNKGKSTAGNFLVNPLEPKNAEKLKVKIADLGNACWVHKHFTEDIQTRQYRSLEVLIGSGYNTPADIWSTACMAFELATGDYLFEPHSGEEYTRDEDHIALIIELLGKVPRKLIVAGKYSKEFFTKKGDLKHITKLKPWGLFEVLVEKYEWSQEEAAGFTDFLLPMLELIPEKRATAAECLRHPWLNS
Sequence of Casein kinase II subunit alpha (Homo sapiens) (P68400 whole entry, looked up, the tested form may be a part): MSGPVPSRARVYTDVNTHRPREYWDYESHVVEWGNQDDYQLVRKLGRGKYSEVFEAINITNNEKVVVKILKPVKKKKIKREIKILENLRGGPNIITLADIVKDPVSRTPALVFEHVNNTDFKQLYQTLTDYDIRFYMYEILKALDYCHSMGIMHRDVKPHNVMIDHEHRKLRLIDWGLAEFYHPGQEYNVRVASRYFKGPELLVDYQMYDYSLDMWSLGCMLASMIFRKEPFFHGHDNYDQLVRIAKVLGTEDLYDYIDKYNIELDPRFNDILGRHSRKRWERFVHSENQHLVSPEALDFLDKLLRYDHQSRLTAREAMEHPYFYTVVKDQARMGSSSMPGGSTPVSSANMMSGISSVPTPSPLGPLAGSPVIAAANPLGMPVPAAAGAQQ
Sequence of Serine/threonine-protein kinase 16 (Homo sapiens) (O75716 whole entry, the tested form may be a part): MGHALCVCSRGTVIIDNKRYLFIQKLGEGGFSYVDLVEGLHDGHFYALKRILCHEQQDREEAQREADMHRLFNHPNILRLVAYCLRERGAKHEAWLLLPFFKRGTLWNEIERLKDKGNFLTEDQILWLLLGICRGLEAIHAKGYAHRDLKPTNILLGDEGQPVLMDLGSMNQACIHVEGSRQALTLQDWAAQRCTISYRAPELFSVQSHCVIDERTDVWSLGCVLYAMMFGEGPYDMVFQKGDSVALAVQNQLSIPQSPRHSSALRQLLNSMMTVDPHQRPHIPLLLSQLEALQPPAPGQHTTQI
Sequence of Mitogen-activated protein kinase 3 (Homo sapiens) (P27361 whole entry, the tested form may be a part): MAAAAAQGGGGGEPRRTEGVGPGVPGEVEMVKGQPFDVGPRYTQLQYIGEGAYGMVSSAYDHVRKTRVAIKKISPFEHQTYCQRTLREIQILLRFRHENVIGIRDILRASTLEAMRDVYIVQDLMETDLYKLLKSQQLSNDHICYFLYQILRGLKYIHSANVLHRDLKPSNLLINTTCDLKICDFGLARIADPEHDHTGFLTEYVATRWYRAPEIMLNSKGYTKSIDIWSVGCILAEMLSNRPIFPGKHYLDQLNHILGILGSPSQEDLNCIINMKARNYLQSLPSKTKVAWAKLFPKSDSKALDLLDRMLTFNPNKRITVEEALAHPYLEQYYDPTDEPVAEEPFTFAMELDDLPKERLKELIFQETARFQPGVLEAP
Sequence of Calcium/calmodulin-dependent protein kinase kinase 2 (Homo sapiens) (Q96RR4 2-588 limits assumed): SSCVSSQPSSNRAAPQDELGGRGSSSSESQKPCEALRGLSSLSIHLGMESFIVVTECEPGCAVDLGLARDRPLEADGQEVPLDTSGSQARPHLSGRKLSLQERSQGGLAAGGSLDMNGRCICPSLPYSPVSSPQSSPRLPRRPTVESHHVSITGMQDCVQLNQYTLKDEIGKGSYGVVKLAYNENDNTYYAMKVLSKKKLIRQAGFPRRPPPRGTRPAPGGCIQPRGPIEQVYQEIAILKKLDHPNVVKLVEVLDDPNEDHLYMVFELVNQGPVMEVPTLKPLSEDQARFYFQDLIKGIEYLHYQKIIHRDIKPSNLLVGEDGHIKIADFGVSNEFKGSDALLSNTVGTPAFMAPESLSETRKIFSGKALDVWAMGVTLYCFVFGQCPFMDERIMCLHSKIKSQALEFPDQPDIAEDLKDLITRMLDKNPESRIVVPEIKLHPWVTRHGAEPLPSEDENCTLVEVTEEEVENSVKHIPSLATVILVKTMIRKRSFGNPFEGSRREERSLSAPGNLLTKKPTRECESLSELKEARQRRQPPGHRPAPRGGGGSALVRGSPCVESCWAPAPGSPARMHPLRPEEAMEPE
Sequence of Mitogen-activated protein kinase kinase kinase 9 (Homo sapiens) (P80192 whole entry, looked up, the tested form may be a part): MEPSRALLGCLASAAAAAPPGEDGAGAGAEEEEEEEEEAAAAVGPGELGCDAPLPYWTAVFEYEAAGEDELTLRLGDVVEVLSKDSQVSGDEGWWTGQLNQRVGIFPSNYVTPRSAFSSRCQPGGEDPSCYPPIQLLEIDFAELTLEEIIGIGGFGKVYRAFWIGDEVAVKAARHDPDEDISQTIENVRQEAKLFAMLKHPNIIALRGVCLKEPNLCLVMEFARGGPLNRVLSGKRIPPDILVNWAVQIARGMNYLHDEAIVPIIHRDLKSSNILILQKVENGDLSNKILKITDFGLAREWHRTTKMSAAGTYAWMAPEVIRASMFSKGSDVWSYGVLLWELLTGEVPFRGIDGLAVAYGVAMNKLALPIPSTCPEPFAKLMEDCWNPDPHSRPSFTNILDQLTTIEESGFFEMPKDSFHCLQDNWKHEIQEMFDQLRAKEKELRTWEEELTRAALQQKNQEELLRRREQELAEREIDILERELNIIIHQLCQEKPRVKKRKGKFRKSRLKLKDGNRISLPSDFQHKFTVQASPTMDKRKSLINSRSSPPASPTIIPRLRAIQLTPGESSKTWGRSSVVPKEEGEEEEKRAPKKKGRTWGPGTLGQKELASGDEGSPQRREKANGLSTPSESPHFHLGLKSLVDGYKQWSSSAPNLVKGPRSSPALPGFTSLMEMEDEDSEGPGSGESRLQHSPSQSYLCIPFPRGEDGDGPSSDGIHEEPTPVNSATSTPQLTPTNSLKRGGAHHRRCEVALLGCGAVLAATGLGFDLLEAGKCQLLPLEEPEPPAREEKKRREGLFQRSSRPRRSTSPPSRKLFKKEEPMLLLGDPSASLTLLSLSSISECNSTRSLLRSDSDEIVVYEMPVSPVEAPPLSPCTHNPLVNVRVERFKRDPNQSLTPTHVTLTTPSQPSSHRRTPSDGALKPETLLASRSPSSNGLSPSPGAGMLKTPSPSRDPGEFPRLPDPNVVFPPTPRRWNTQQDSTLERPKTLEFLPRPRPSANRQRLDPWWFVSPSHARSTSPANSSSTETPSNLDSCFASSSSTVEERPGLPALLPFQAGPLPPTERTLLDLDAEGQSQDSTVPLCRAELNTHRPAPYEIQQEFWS
Sequence of Tyrosine-protein kinase BTK (Homo sapiens) (Q06187 whole entry, the tested form may be a part): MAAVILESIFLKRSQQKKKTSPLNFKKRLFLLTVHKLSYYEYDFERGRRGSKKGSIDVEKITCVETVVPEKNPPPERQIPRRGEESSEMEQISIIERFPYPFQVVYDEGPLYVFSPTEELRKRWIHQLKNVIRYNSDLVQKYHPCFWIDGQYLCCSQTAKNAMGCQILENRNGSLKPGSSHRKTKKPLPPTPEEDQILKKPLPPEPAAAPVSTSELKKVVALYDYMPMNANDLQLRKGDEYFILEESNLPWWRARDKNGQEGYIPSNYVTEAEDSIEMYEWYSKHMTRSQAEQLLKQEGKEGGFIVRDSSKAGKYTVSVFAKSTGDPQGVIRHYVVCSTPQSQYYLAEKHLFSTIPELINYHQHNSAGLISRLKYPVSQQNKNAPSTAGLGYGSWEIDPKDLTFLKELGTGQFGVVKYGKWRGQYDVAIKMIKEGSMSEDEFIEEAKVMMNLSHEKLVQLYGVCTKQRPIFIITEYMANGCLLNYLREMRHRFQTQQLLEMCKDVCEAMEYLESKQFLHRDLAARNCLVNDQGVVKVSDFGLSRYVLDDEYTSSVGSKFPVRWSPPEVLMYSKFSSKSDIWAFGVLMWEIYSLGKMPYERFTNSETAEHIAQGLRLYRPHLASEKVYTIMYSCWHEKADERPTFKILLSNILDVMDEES
Sequence of Fibroblast growth factor receptor 1 (Homo sapiens) (P11362 22-822 limits assumed): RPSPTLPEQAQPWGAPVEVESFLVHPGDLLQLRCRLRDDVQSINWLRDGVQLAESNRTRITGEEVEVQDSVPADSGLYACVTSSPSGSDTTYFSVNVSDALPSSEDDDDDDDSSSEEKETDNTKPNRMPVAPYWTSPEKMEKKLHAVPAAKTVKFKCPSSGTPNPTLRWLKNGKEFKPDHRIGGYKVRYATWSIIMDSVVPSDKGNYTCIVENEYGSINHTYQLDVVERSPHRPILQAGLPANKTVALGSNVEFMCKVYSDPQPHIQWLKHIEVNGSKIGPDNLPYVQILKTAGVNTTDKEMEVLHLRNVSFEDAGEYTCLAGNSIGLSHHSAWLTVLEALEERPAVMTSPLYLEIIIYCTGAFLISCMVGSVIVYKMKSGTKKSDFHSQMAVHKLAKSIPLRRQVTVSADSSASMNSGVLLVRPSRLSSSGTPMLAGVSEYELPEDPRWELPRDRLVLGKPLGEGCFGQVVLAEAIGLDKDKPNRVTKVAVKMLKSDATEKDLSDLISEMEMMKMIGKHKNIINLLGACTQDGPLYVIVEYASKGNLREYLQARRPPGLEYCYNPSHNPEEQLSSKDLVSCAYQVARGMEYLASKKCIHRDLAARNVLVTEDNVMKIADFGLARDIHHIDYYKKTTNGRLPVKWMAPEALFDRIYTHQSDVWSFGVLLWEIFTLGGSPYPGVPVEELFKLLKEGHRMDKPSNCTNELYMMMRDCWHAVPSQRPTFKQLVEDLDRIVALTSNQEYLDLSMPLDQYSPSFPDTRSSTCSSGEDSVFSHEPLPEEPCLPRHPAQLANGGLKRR

In the case of `Cc1cccc(-c2nc(N)sc2-c2ccc3ncccc3n2)c1`, the IC50 [1] is reported as 0.19 µM, the Activity [2] is reported as 134% and the Activity [3] is reported as 133%. The Activity [4] was 124%, the Activity [5] was 119% and the Activity [6] was 117%. For the same compound, the Activity [7] was 115%, the Activity [8] was 113% and the Activity [9] was 112%. It also gave an Activity [10] of 109%, an Activity [11] of 106% and an Activity [12] of 106%. For the same compound, the Activity [13] was 106%, the Activity [14] was 106% and the Activity [15] was 105%. It also gave an Activity [16] of 104%, an Activity [17] of 100% and an Activity [18] of 99%. It also gave an Activity [19] of 99%, an Activity [20] of 99% and an Activity [21] of 95%. It also gave an Activity [22] of 89%, an Activity [23] of 85% and an Activity [24] of 76%. It also gave an Activity [25] of 53%.

From ChEMBL document CHEMBL4177526, “Discovery and structure activity relationship of the first potent cryptosporidium FIKK kinase inhibitor” (Bioorg Med Chem, 2017)
